Measured values published in ChEMBL document CHEMBL3763126, “Development of sigma-1 (σ1) receptor fluorescent ligands as versatile tools to study σ1 receptors” (Eur J Med Chem, 2016).

Experiments:
[1] = target: T1, Sigma non-opioid intracellular receptor 1 (Homo sapiens, UniProt Q99720); assay: Displacement of 5-(Dimethylamino)-2-{6-[(5-(4-(4-methylpiperidin-1-yl)butyl)naphthalen-2-yl)oxy]hexyl}isoindole-1,3-dione from sigma 1 receptor (unknown origin) expressed in MCF7 cells after 75 mins by flow cytometry
T1 sequence (Q99720 whole entry): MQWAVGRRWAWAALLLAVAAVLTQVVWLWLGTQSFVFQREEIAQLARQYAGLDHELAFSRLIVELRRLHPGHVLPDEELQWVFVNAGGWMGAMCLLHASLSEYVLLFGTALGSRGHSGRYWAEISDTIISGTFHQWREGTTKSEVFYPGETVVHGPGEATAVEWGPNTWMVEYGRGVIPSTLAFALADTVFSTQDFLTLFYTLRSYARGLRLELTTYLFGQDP

[2] = target: Sigma non-opioid intracellular receptor 1 (Cavia porcellus, UniProt Q60492); assay: Displacement of [3H]-pentazocine from sigma 1 receptor in guinea pig brain membrane after 120 mins; type: cell membranes
Sigma non-opioid intracellular receptor 1 (Cavia porcellus, UniProt Q60492), sequence (Q60492 whole entry): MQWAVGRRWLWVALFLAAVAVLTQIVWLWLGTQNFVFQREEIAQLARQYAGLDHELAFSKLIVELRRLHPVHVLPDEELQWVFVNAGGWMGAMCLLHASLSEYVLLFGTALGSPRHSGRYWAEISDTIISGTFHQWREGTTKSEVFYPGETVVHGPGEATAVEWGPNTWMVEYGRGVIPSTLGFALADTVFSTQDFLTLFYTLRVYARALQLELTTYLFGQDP
How it was run: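 IC50 from six to nine drug concentrations, two or three experiments with duplicate samples; Ki obtained by nonlinear curve fitting.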

[3] = Displacement of [3H]-DTG from sigma 2 receptor in Wistar hannover rat liver membrane after 120 mins; type: cell membranes
How it was run: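 Six to nine concentrations of test drug, two or three experiments in duplicate; IC50 for inhibition of specific binding, Ki from nonlinear curve fitting.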

[4] = target: T1, Sigma non-opioid intracellular receptor 1; assay: Displacement of 5-(Dimethylamino)-2-(6-((5-(4-(4-methylpiperidin-1-yl)butyl)-5,6,7,8-tetrahydronaphthalen-2-yl)oxy)hexyl)isoindoline-1,3-dione from sigma 1 receptor (unknown origin) expressed in MCF7 after 75 mins by flow cytometry

Compound | IC50 [1] [µM] | Ki [2] [µM] | Ki [3] [µM] | IC50 [4] [µM]
COc1ccc2c(c1)CCCC2CCCCN1CCC(C)CC1 (stereo not drawn) | 0.0121 | 0.00101 | 0.0487 | 0.0113
CC1CCN(CCCCC2CCCc3cc(OCCCCCCN4C(=O)c5ccc(N(C)C)cc5C4=O)ccc32)CC1 (stereo not drawn) | – | 0.00361 | 0.0483 | –
COc1cccc2c1CCCC2CCC(=O)N1CCN(C2CCCCC2)CC1 (stereo not drawn) | – | – | 0.179 | –

Compounds with a lower Ki [3], results first:

IC50 [1] [µM] | Ki [2] [µM] | Ki [3] [µM] | IC50 [4] [µM] | Compound
– | – | 0.00424 | – | COc1cc2c(cc1OC)CN(CCCN1CCc3c(OC)cccc3C1=O)CC2
– | 0.0052 | 0.0456 | – | CC1CCN(CCCCc2cccc3cc(OCCCCCCN4C(=O)c5ccc(N(C)C)cc5C4=O)ccc23)CC1
0.0106 | – | 0.0179 | 0.0155 | COc1ccc2c(CCCCN3CCC(C)CC3)cccc2c1
